# Screening data from PubChem.
# TLR4-MyD88 BLA: inhibitors of TLR4-MyD88 association in cells, primary screen, cell-based, HeLa CL3-4, BLA complementation, FRET ratio | 200,000 compounds, 0.18% hits | inhibition, % at 8.4 µM | HeLa CL3-4 TLR4/MyD88 BLA complementation | AID 861, 2007 | Toll-like receptor 4 (Homo sapiens) + Myeloid differentiation primary response protein …; in the data active = inhibition above about 25%;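 note: 0% = vehicle and 100% = reference inhibitor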
# MC4R antagonist: MC4R antagonists of cAMP signaling, primary screen, cell-based, TR-FRET, antagonist arm of biased-ligand search; MC4R-expressing cells, MTII-stimulated cAMP, LANCE TR-FRET; inhibition, % at 6.5 µM; 360,000 compounds, 0.48% hits; AID 540295, 2011;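 active = inhibition above its plate's cutoff, the mean of tested wells on that plate plus 3 SD, cut at about 29% in these data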;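 note: 0% = Melanotan II alone and 100% = Melanotan II plus saturating MCL0020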
#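 system = U2OS cells with stable human MC4R expression | also added = Melanotan II challenge after compound preincubation | dosing = one concentration, 6.5 µM nominal | incubation = compound 30 min, challenge 1 h, detection 1 h | measured by = TR-FRET with Eu-cAMP and labeled anti-cAMP, 671 nm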
# MC4R barr agon: MC4R agonists recruiting beta-arrestin, primary screen, cell-based, luminescence, agonist arm of biased-ligand search; 360,000 compounds, 0.98% hits; U2OS MC4R beta-arrestin complementation; percent of melanotan II response, DMSO zero; activation, % at 8.9 µM; AID 540308, 2011; Melanocortin receptor 4 (Homo sapiens), P32245;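 active = activation above a per-plate cutoff, the mean activation of sample wells on that plate plus 3 SD, cut at about 8% in these data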
# TLR9-MyD88 block: inhibitors of TLR9-MyD88 association in cells, primary screen, cell-based, CHO, BLA complementation, fluorescence; Toll-like receptor 9 (Homo sapiens) + Myeloid differentiation primary response protein …; CCF4 FRET ratio; inhibition, % at 4.98 µM; 340,000 compounds, 0.21% hits; AID 504734, 2011;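 active = inhibition above the mean over all tested compounds plus 3 SD, cut at about 21% in these data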;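 note: 0% = DMSO only wells and 100% = clavulanate BLA inhibitor control wells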
# MIN6 prolif-1: inducers of MIN6 beta-cell proliferation, primary screen, ATP luminescence, uHTS; MIN6 cells proliferation, ATPlite luminescence, 48 h; cells starved in 0.2% serum; 100% = growth in 10% serum; proliferation, % at 10 µM; 330,000 compounds, 0.29% hits; AID 2380, 2010;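 active = compounds whose signal lies at least 3.5 SD above the mean of all wells on their plate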;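 note: 0% = DMSO-treated cells in low-serum medium and 100% = 10% serum control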
# NOD2-RIPK2 inh: NOD2-RIPK2 binding disruptors in cells, primary screen, fluorescence, CHO cells, BLA complementation | inhibition, % at 4.98 µM | CCF4 ratio | Receptor-interacting serine/threonine-protein kinase 2 (Homo sapiens), O43353 | AID 624267, 2012 | 360,000 compounds, 0.38% hits; in the data active = inhibition above about 21%;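 note: 0% = vehicle only and 100% = reference blocker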
# MIN6 prolif-2: inducers of beta-cell proliferation in MIN6, confirmation, MIN6 cells, mouse; shares compounds with MIN6 prolif-1; ATPlite luminescence, 48 h; cells kept in 0.2% serum; scaled between 0.2% and 10% serum; proliferation increase, % at 50 µM; 920 tested, under 10 active;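 active = proliferation increase above 40% at any of the four tested concentrations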
# * = called active by the depositor; nt = no result given. A selection: hits, their analogues and other compounds. The true share with any hit is near 2.1%.
SMILES,TLR4-MyD88 BLA,MC4R antagonist,MC4R barr agon,TLR9-MyD88 block,MIN6 prolif-1,NOD2-RIPK2 inh,MIN6 prolif-2
O=C(O)c1ccc(Cl)c(S(=O)(=O)NCC2CCCO2)c1 (centres undefined),-3.5,4.4,-2.6,-2.7,7.3*,6.6,1.4
COc1cccc(-c2cc(C(=O)Nc3ccccc3SC)no2)c1,-18.9,0.6,6.6,4.8,-2.0,-2.2,nt
NC(=O)c1cc([N+](=O)[O-])c(Cl)cc1NCc1cccnc1,nt,13.1,-1.6,-2.9,12.2*,-5.8,6.0
CCCn1cnc2scc(-c3ccc(C)cc3)c2c1=O,-11.0,2.4,-2.9,-0.5,14.1*,-18.6,-2.5
COc1cc2c(cc1OC)C1=C(C#N)CC/C(=N\S(=O)(=O)c3ccccc3)N1CC2,3.9,5.8,-1.7,-7.8,8.1,-12.7,nt
COc1ccccc1NC(=O)C(C)OC(=O)C1CCN(S(=O)(=O)c2ccc(C)c(C)c2)CC1 (centres undefined),nt,1.9,0.0,0.4,16.4*,0.6,-4.8
CC(C)C(NC(=O)c1ccc(C(C)(C)C)cc1)C(=O)NCc1ccccn1 (centres undefined),nt,7.7,-0.8,-13.0,2.3,-3.1,nt
Cc1cc(C(=O)N2CCN(S(=O)(=O)c3ccc(C)c(C)c3)CC2)no1,nt,6.5,-6.2,1.9,0.0,3.5,nt
Cc1cc(SCC(=O)OCC(=O)N(CCC#N)c2ccccc2)nc2ccccc12,nt,15.8,0.0,-1.8,4.0,-0.7,nt
COc1ccccc1CN1CC(C(=O)N(C)CCc2nc3ccc(F)cc3[nH]2)CCC1=O (centres undefined),nt,-0.9,0.6,0.7,-1.6,-1.3,nt
Cc1ccsc1C(=O)OCC(=O)Nc1ccc(Cl)cc1C(F)(F)F,1.7,16.3,0.9,7.3,-0.8,-1.5,nt
CC(C)c1cc(=O)oc2c3c4c(cc12)CCCN4CCC3,6.5,11.0,-0.5,0.6,-2.3,7.3,nt
COCCn1c(SCC(=O)c2ccccc2)nc2ccccc2c1=O,-2.6,-3.4,0.8,nt,7.8*,-6.0,-6.3
O=C(OCC(=O)N1CCCC1)c1cccs1,-3.6,8.5,-2.2,4.2,8.1*,-0.3,0.6
COCCC(=O)N1CCC(Oc2ccc(C(=O)N(C)C3CCCCC3)cc2)CC1,nt,7.0,0.8,1.5,6.6*,-11.8,-2.9
CC(C)=CC/C=C1\CCC(C(=O)O)C(C(=O)O)C1 (centres undefined),6.2,0.5,0.6,-13.8,5.5*,-6.6,-2.0
COc1ccccc1CNC(=O)CCN=C1NS(=O)(=O)c2ccccc21,nt,1.6,-0.7,2.4,-3.5,-8.0,nt
O=C(/C=C/c1ccc(Cl)cc1)Nc1ccc(N2CCOCC2)cc1,-3.8,4.2,2.2,-6.5,-0.7,-1.9,nt
COc1cccc(/C=N/n2c(N)c(S(=O)(=O)c3cccs3)c3nc4ccccc4nc32)c1,-7.2,-5.5,-1.3,-5.0,-2.0,-2.4,nt
COc1cc(/C=C/c2[nH]c(=O)[nH]c(=O)c2[N+](=O)[O-])cc(OC)c1O,nt,-26.0,-1.6,-7.4,5.7*,-5.6,-4.0
C/C(=N\N1CCN(c2ccccc2)CC1)c1ccncc1,-4.1,-0.1,-1.6,7.8,-2.6,7.2,nt
O=C1OCCN1C(=O)[C@H]1[C@H](c2ccc(Cl)cc2)C(c2ccccc2)=NN1c1ccc(Br)cc1,nt,6.2,-1.4,-8.7,nt,13.7,nt
C=CCNc1nc(N)c([N+](=O)[O-])c(NCc2ccccc2)n1,nt,5.2,0.2,-11.4,8.3*,10.6,2.4
Cc1cccc(/C=C/C(=O)c2ccc([N+](=O)[O-])o2)c1,nt,5.9,-0.4,4.5,-6.9,6.2,nt
CC1CCCN(CCCNC(=O)c2nn(C)c3c2CS(=O)(=O)c2ccccc2-3)C1 (centres undefined),nt,-0.2,0.4,6.1,7.0*,-3.2,0.3
SMILES,TLR4-MyD88 BLA,MC4R antagonist,MC4R barr agon,TLR9-MyD88 block,MIN6 prolif-1,NOD2-RIPK2 inh,MIN6 prolif-2
CC(NC(=O)OC(C)(C)C)C(=O)Oc1cc2oc(=O)cc(-c3ccccc3)c2cc1Cl (centres undefined),11.2,2.9,-0.8,31.4*,5.9*,39.1*,-6.2
CCOC(=O)CNC(=O)CSc1nc(N(C)C)nc(N2CCOCC2)n1,-10.2,7.8,1.6,1.6,5.5*,-12.2,2.8
COc1ccc(Cn2c(CCCO)nc3ccccc32)cc1OC,-3.3,9.3,-0.1,-11.8,5.7*,1.7,3.2
COc1ccc(Cl)cc1NC(=O)CN(C)CC(=O)NC(C)c1ccccc1 (centres undefined),-8.1,-6.2,-0.1,-8.6,4.3,-5.9,nt
CCOc1ccc(NS(=O)(=O)c2c(C)nc3sc(CC)nn3c2=O)cc1,nt,-3.0,-0.8,-2.2,-0.5,2.8,nt
O=C(NCc1cccc(C(F)(F)F)c1)C1CCC(=O)N(C2CCCCCC2)C1 (centres undefined),nt,2.4,-0.5,-1.1,2.7,-5.8,nt
O=C(OCc1nnc(-c2ccccc2)o1)c1cccc(-n2cnnn2)c1,nt,11.4,-2.6,7.5,11.0*,-6.4,1.2
CCC(C(=O)NC1CCCC1)n1c2ccccc2c2nc(=O)cc(C)n21 (centres undefined),nt,4.8,-4.5,7.8,nt,8.9,nt
CCC(=O)Nc1cc(C(=O)O)ccc1Sc1ccc(C)cc1,5.8,13.4,0.7,13.4,7.5*,0.0,-0.5
O=C(c1cnc(Cc2c[nH]c3ccccc23)c(I)c1)N1CCCCC1,nt,10.4,1.8,nt,nt,10.4,nt
O=C(NCc1ccc2c(c1)OCO2)c1ccc2snnc2c1,-3.9,-3.1,-1.4,4.8,8.2*,3.2,-0.1
CCc1cc(=O)oc2cc(OC(C)C(=O)NCC3CCC(C(=O)O)CC3)c(Cl)cc12 (centres undefined),nt,2.5,-2.2,-1.3,10.5*,-3.2,-3.3
CC1CCCC(NC(=O)C2c3ccccc3C(=O)N2Cc2cccs2)C1C (centres undefined),-7.3,-3.5,0.9,-6.6,0.0*,6.4,-6.3
Cc1ccc(S(=O)(=O)NCC(=O)NC2CC2)cc1,nt,1.0,-3.2,-4.8,10.9*,1.1,-0.3
COC(=O)N1C(=O)[C@@](CC(C)C)(c2ccccc2)N1C(=O)OC,nt,nt,nt,nt,17.2*,nt,-6.3
Cc1ccccc1-n1c(=O)n(Cc2ccccc2)c(=O)c2[nH]cnc21,nt,3.2,-1.8,-6.8,4.9,-11.8,nt
O=C(N/N=C/c1cc2c(cc1Cl)OCO2)c1ccncc1,-12.5,10.4,-0.6,-6.5,0.3,7.6,nt
